# Screening results (PubChem)
# KCNQ1 inh: inhibitors of human KCNQ1 channel, primary screen, cell-based, thallium flux, high-throughput; Potassium voltage-gated channel subfamily KQT member 1 (Homo sapiens), P51787; CHO-K1 KCNQ1, FluxOR thallium flux fluorescence; active compounds read high; B-score at 10 µM; hit rate 1.3% among 310,000; AID 2642, 2010;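 active = compounds whose thallium flux B-score, printed positive for inhibition, exceeds three library SD while starting fluorescence stays within three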;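 also: channel opened by potassium depolarization with thallium stimulus after 20 min compound exposure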
# KCNK9 inh: KCNK9 potassium channel inhibitors, primary screen, HEK293 cells, thallium flux; FluxOR thallium flux fluorescence; active compounds read low; B-score at 10 µM; Potassium channel subfamily K member 9 (Homo sapiens), Q9NPC2; hit rate 1.2% among 310,000;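 active = ratio B-score over 3 SD below the library mean, with starting fluorescence within 5 SD of its mean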;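 also: negative B-score means less thallium flux so channel inhibition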
# Target sequence (Q9NPC2 whole entry, looked up): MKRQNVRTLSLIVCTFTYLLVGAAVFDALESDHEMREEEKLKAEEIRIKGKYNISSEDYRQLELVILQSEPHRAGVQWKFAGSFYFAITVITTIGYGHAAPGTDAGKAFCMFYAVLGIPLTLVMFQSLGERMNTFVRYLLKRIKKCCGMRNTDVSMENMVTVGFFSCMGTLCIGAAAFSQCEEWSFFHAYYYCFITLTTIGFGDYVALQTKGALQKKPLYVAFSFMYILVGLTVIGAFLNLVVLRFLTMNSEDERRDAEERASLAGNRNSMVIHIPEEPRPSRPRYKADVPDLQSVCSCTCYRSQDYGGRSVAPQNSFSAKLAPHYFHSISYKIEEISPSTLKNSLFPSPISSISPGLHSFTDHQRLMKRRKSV
# hERG rescue: hERG rescue from dofetilide block, primary screen, cell-based, CHO-hERG, FluxOR thallium flux, dofetilide IC70; activation (rescue from dofetilide block), less the hit threshold, % at 10 µM; dofetilide IC70 present; hit rate 0.51% among 310,000;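 active = activation above the mean of controls blocked by dofetilide plus 5 SD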;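 also: thallium influx through hERG after potassium depolarization seen as dye fluorescence rise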
# Kir21 inh: inhibitors of mouse Kir2.1 inward-rectifier potassium channel | AID 1672, 2009 | HEK293-Kir2.1, FluxOR thallium flux fluorescence; active compounds read low | Inward rectifier potassium channel 2 (Mus musculus), P35561 | hit rate 0.85% among 310,000 | B-score at 10 µM;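 active = fluorescence ratio B-score at or below minus 3 SD of library scores, with starting-brightness B-score within 2 SD, cut at about -4.2 in these data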;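 also: channel flux triggered by added potassium and thallium sulfate stimulus; B-score of peak minus minimum fluorescence over baseline after thallium stimulus; more negative B-score means stronger Kir2.1 block with less thallium influx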
# KCNQ1 act: potentiators or activators of KCNQ1 channel, primary screen, cell-based, thallium flux, high-throughput; CHO-K1 KCNQ1, thallium flux FluxOR fluorescence; active compounds read high; hit rate 0.35% among 310,000; AID 2648, 2010; B-score at 10 µM;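 active = fluorescence ratio B-score, a plate-corrected score, at least three library SD, with initial intensity B-score within 5 SD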
#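 Medium – assay buffer, equal DMSO in all wells · Material – CHO-K1 cell line with stable KCNQ1 potassium channel expression · Signal – kinetic FluxOR thallium fluorescence, 10-s 1-Hz baseline, 110-s post-stimulus read · Compound – single concentration per compound, DMSO matched to controls · Schedule – 37 °C overnight plating, 90-min dark dye load, 20-min compound pretreatment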
# KCNK3 inh: human KCNK3 channel inhibitors, primary screen, CHO cells, FluxOR thallium flux, B-score; FluxOR fluorescence; active compounds read low; hit rate 0.84% among 340,000; Potassium channel subfamily K member 3 (Homo sapiens), O14649; B-score at 10 µM; AID 602410, 2012;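 active = B-score under library mean minus 4 SD, starting fluorescence ratio at most library mean plus 5 SD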;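 also: more negative B-score means stronger inhibition of thallium flux through KCNK3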
# KCNK3 inh conf: retest of human KCNK3 channel inhibitors, confirmation, CHO cells, FluxOR thallium flux, triplicate; ratio percent of control, % at 10 µM; hit rate 99% among 2,400; shares compounds with KCNK3 inh; FluxOR fluorescence; 0% buffer, 100% carvedilol maximal block; AID 651638, 2012;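 active = ratio percent of control, averaged over triplicates, above buffer control mean plus 5 SD, cut at about 64% in these data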;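 also: ratio is the fluorescence rise from min to max over baseline after thallium stimulus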
# KCNK3 uninduced: thallium flux inhibition in non-induced cells, primary screen, counter-screen for KCNK3 inhibitor project, cell-based, non-induced KCNK3 line, FluxOR thallium, triplicate. shares compounds with KCNK3 inh. thallium flux ratio (lower = more inhibition) at 10 µM. non-induced KCNK3 parental cells; active compounds read low. AID 651747, 2012. hit rate 40% among 2,400;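 active = thallium flux ratio, averaged over three wells, more than 5 SD below the buffer control mean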;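 also: host cells are CHO cells without KCNK3 induction; ratio is peak minus trough fluorescence over baseline then normalized to buffer controls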
# Active calls of the source: *; i = inactive; · = not tested or not shown. The list is not random: actives were taken first. Their share in the collection is about 3.7%.
SMILES,KCNQ1 inh,KCNK9 inh,hERG rescue,Kir21 inh,KCNQ1 act,KCNK3 inh,KCNK3 inh conf,KCNK3 uninduced
Cc1ccc(C(=O)/C=C/c2ccc(-c3ccc(C)cc3)o2)cc1,i,i,-8,0.01,i,i,·,·
CCOC(=O)c1c(-c2ccc(C)o2)csc1NC(=O)CSc1ncn[nH]1,i,i,-12,-2.2,i,i,·,·
CCOC(=O)c1ccccc1NC(=O)c1ccc2c(SCC(=O)O)c3c(nc2c1)CCCC3,i,i,-36,0.41,i,-9.7*,123*,i
COc1ccc(C(=O)NCCc2ccccc2)cc1OC,i,i,-3,-0.51,i,i,·,·
CCOc1ccc(S(=O)(=O)N2CCN(C(=O)c3ccccc3Cc3ccccc3)CC2)cc1,i,i,-10,1.7,i,i,·,·
CC(C)(C)N(Cc1ccccc1)C(=O)COc1cccnc1[N+](=O)[O-],i,i,-9,0,i,i,·,·
Cc1ccsc1C1Nc2ccccc2-c2nc3ccccc3n21 (stereo not drawn),i,i,-2,-0.26,i,i,·,·
Cc1ccsc1CN(C)CC(=O)NCC(=O)Nc1ccc(F)c(F)c1F,·,·,·,·,·,i,·,·
Cc1cc(N/N=C/c2ccc3c(c2)OCO3)nc2ccccc12,i,i,-9,-0.65,i,-11*,113*,i
Cc1cccc2nc3ccccc3cc12,i,i,-6,-1.8,i,i,·,·
CCC(C)(C)n1nnnc1CN1CCN(C(c2ccccc2)c2ccccc2)CC1,i,i,-15,0.43,i,-13*,141*,0.13*
COc1ccc(Sc2nnc(-c3ccccc3)cc2C#N)cc1,i,i,-4,0,i,i,·,·
COc1ccc(O)c(CN2CCCC(C(=O)Nc3cccc(-n4cccn4)c3)C2)c1 (stereo not drawn),i,i,-10,-1.8,i,i,·,·
CC(C)c1cccc(OCCCCN(C)C)c1,i,i,-6,-0.04,i,i,·,·
CCOc1ccc(OCC)c(S(=O)(=O)n2cnc(C)c2)c1,i,i,-9,-0.78,i,-8.8*,82*,i
COC(=O)CSc1nc(N)c(C#N)c(-c2ccco2)c1C#N,i,i,-18,0.13,i,i,·,·
Nc1cc(Cl)ccc1C(=O)OCC(=O)NCc1cccs1,·,·,·,·,·,i,·,·
CC12CCC(=O)C=C1CCC1C2CCC2(C)C(c3csc(N)n3)CCC12 (stereo not drawn),·,·,·,·,·,-14*,133*,0.12*
C=CCN(c1ccccc1)S(=O)(=O)c1cccc(C(=O)N2CC(C)CC(C)C2)c1 (stereo not drawn),i,i,-9,-0.5,i,i,·,·
O=C(CSc1ccc(Cl)cc1)N1CCC(c2nc3ccccc3s2)CC1,i,i,-14,0.26,i,-8.8*,127*,0.16*
CCC1CCCCN1S(=O)(=O)c1ccc(NC(=O)c2nc(S(C)(=O)=O)ncc2Cl)cc1 (stereo not drawn),i,i,-29,-1.9,i,-11*,114*,0.14*
CCOc1ccccc1NC(=O)N1CCc2ccccc2C1,i,i,-15,0.91,i,-9*,84*,i
CCCCNC(=S)N1CCN(C(c2ccccc2)c2ccccc2)CC1,i,-6.8*,-28,-1.1,i,-11*,93*,0.11*
O=C(OCc1nc(-c2ccccc2)oc1COC(=O)c1ccco1)c1ccco1,i,i,-3,1.1,i,-9.1*,102*,i
COc1ccc(NC(=O)CSCC(=O)Nc2ccc(S(=O)(=O)N3CCCCC3)cc2)cc1,i,i,-8,-0.35,i,i,·,·
SMILES,KCNQ1 inh,KCNK9 inh,hERG rescue,Kir21 inh,KCNQ1 act,KCNK3 inh,KCNK3 inh conf,KCNK3 uninduced
CCN(CC)c1ccc(S(=O)(=O)N(CC)CC)cc1NC(=O)C1CCCC1,i,i,-11,-0.21,i,-9.4*,97*,i
Cc1ccc(OCCC(=O)Nc2cc(S(=O)(=O)N3CCOCC3)ccc2N2CCCC2)cc1,·,·,·,·,·,i,·,·
Cc1ccc(NC(=O)c2ccc(Cl)c(S(=O)(=O)N3CCc4ccccc43)c2)nc1,·,·,·,·,·,-12*,144*,0.13*
O=C1c2cccc3cccc(c23)N1Cc1cccc(F)c1,i,i,-2,1.6,i,-14*,101*,i
Cn1c(SCc2cccc(Br)c2)nc2ccccc2c1=O,i,i,-14,-1,i,-10*,160*,0.082*
O=C(COC(=O)/C=C/c1cccc(Br)c1)NC1CCCCCC1,·,·,·,·,·,i,·,·
Cc1ccc(S(=O)(=O)N2C[C@@H]3CCCC[C@@H]3[C@@H](C)[C@H]2c2cn(Cc3ccccc3)c3ncccc23)cc1,·,·,·,·,·,i,·,·
NC(=O)CSc1nc2cc(Cl)ccc2c(=O)n1C1CCCCC1,i,i,-3,-0.29,i,-10*,95*,i
COc1ccc(C)cc1NC(=O)c1cc2ccccc2cc1OCC(=O)NCc1ccco1,i,i,0,-0.14,i,-14*,109*,i
Cc1nc2ccc(S(=O)(=O)Nc3cc(-c4nc5cccnc5s4)ccc3C)cc2s1,i,i,-17,-0.02,i,i,·,·
COc1ccccc1N1CCN(C(c2cccs2)C(C)NS(=O)(=O)c2ccccc2)CC1 (stereo not drawn),6*,i,-14,-0.51,i,-9.6*,96*,i
